# Xi reactivation = activators of inactive X chromosome reactivation, primary screen, imaging, XiGFP fibroblasts, GFP high-content imaging, set 2 | XiGFP mouse fibroblasts, % GFP-positive cells imaging, 3 d; cells co-treated with 5-aza-dC sensitizer; scaled so ellipticine positive control = 100% | activation, % at 7.58 µM | actives 0.055% (n = 360,000);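 active = mean normalized replicate activation at least 10% and every replicate at or above 10%; inconclusive = only one of the two criteria met; inactive = mean below 10% and not all replicates reach 10%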;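 note: 0% = median of on-plate neutral control wells and 100% = ellipticine 6 µM median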
#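 Assay system – SV40-immortalized XiGFP fibroblast cells, line 68-5-11 · Buffer or medium – DMEM supplemented with 5-aza-dC as sensitizing agent · Dosing – one concentration, pinned · Benchmarks – positive control ellipticine, 6 µM final · Times – 3 days compound exposure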
# MITF TRPM1 HTS = activators of MITF-driven TRPM1 promoter reporter, primary screen, cell-based, SK-MEL-5, luciferase, single point; SK-MEL-5 TRPM1-promoter luciferase, 24 h; % of positive control, neutral wells = 0; activation, % at 12.5 µM; actives 0.75% (n = 300,000);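 active = mean activation of at least 80% with every replicate also reaching 80%; inconclusive = mean reaches 80% but some replicate falls short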;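 note: 0% = neutral control wells and 100% = parthenolide positive control wells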
# Wnt bcat act = Wnt/beta-catenin pathway activators, primary screen, cell-based, plate reader, single point; Wnt/beta-catenin reporter cell assay, activator; activation, % at 9.35 µM; actives 1.2% (n = 300,000); AID 743398, 2014; in the data active = activation above about 30%, passing the limit was not always enough; inconclusive = no clear call, values can overlap the other calls;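 note: 0% = neutral control wells and 100% = positive control wells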
# Vif imaging = HIV Vif self-association inhibitors, primary screen, imaging, HEK293T, single point | HEK293T cells, Vif self-association by quenched fluorescence, 24 h | inhibition, % at 7.49 µM | actives 0.35% (n = 340,000) | AID 602346, 2012; in the data active = inhibition above about 50%, passing the limit was not always enough; inconclusive = no clear call, values can overlap the other calls; inactive = below about 31%
# esBAF inh = Bmi1 luciferase reporter increase in mESCs, primary screen, esBAF inhibitor project, mouse ES cells, Bmi1 luciferase knock-in, single point; 24 h; 100% = twice the neutral-well signal; reporter increase, % at 12.5 µM; actives 2% (n = 350,000); in the data active = activation above about 40%; inconclusive = no clear call, values can overlap the other calls;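 note: 0% = median of the plate's neutral control wells and 100% = double that signal; a rise in the Bmi1 reporter signal indicates esBAF inhibition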
# * hit, by the source's call; ? = inconclusive; nt = no result given; ! = not active in a repeat. Shown are actives, neighbours in structure and some others; about 2.6% of the full set was active somewhere.
SMILES,Xi reactivation,MITF TRPM1 HTS,Wnt bcat act,Vif imaging,esBAF inh
CO[C@@H]1CN(C)C(=O)c2ccc(NS(C)(=O)=O)cc2OC[C@H](C)N(C(=O)C2CCOCC2)C[C@@H]1C,0,nt,nt,nt,1
CO[C@H]1CN(C)C(=O)c2ccc(NS(=O)(=O)c3cn(C)cn3)cc2OC[C@@H](C)N(Cc2cccc(F)c2)C[C@H]1C,1,nt,nt,nt,-2
C[C@@H]1CN([C@H](C)CO)C(=O)c2cc(NS(=O)(=O)c3ccc(Cl)cc3)ccc2O[C@@H]1CN(C)Cc1ccc(C(F)(F)F)cc1,0,nt,nt,nt,3
CC1CCN(c2ccc(NC(=O)c3cccnc3)cc2)CC1,nt,nt,37*,4,32
CO[C@@H]1CN(C)C(=O)c2ccc(NC(=O)Nc3ccc4c(c3)OCO4)cc2OC[C@@H](C)NC[C@@H]1C,0,nt,nt,nt,87*
Cc1cccc(NC(=O)Nc2ccc3c(c2)N(C)C(=O)CS3)n1,0,91*,7,-1,49*
COc1ccc2nc(-c3ccccc3)[nH]c2c1,nt,nt,75*,9,4
C[C@H](CO)N1C[C@H](C)[C@@H](CN(C)S(=O)(=O)c2cccs2)Oc2c(NC(=O)Nc3ccc4c(c3)OCO4)cccc2C1=O,0,9,-1,33,57*!
O=C(COc1ccc2cc(Br)ccc2c1)N1CCOCC1,0,nt,28,0,48*
O=C(N=Nc1c(O)[nH]c2ccccc12)c1ccc(CN2CCOCC2)cc1,0,4,-3,-4,13
CCOc1ccc(NC(=O)NC2CC(=O)N(c3ccc(OC)cc3)C2)cc1 (centres undefined),0,1,42*,4,-5
Cc1cc2c(c(=O)n1C)C(Cc1ccccc1)C(C#N)=C(N)O2 (centres undefined),nt,nt,3,-6,50*
CCN(C(=O)c1cc2c(=O)n3ccccc3nc2s1)C1CCCCC1,0,36,10,8,58*
Cc1ccc(C(=O)NC(N2CCCC2)C(Cl)(Cl)Cl)cc1 (centres undefined),nt,-9,0,56*,3
CCO/C(C)=N/Oc1cnc2ccccc2c1,0,nt,4,0,66*
C[C@@H]1CN([C@@H](C)CO)C(=O)c2cc(-c3ccc(F)cc3)cnc2O[C@@H]1CN(C)C(=O)NC1CCCC1,-1,nt,nt,nt,1
Fc1ccc(N/N=C/c2ccncc2)c(F)c1,0,63,18,-1,nt
COc1ccc(/C=C/C(=O)O/N=C(\N)c2ccccn2)cc1OC,0,81*,1,12,?
O=C(NC1CCCCC1)c1ccc2ccccc2c1,0,nt,49*,nt,56*
C=CCOc1ccc2c3c(c(=O)oc2c1)CCCC3,0,nt,-2,-5,4
Cn1c(-c2ccc(C(C)(C)C)cc2)n[nH]c1=S,nt,14,nt,-7,50*
CCCCn1c(NC(=O)c2ccccc2)nc2ccccc21,nt,-7,2,1,4
C[C@@H]1CN([C@H](C)CO)C(=O)Cc2cc(NC(=O)Cn3cnnn3)ccc2O[C@@H]1CN(C)C(=O)Nc1cccc2ccccc12,-1,nt,nt,nt,0
COc1cccc(-c2ccc([C@H]3[C@@H](CO)N4C(=O)CN(C(=O)C5CCOCC5)C[C@H]34)cc2)c1,0,nt,nt,nt,nt
CC(C)(C)NC(=O)c1ccc(COc2ccccc2Br)o1,nt,4,nt,0,0
SMILES,Xi reactivation,MITF TRPM1 HTS,Wnt bcat act,Vif imaging,esBAF inh
CCCC(=O)Nc1ccc2c(c1)C(=O)N(C)C[C@H](OC)[C@H](C)CN(C(=O)CC1CC1)[C@@H](C)CO2,0,nt,nt,nt,-4
Cc1n[nH]c(=O)nc1Nc1ccc(O)cc1,nt,3,1,66*,-3
CC(C)OC(=O)/C(=C\c1ccc2c(c1)c1ccccc1n2C)NC(=O)c1ccccc1,nt,48,nt,nt,76*
O=C(Cn1cc(SCc2ccccc2Cl)c2ccccc21)N1CCOCC1,nt,28,nt,-8,82*
COc1ccc(S(=O)(=O)Nc2ccc3c(c2)C(=O)N([C@@H](C)CO)C[C@@H](C)[C@@H](CN(C)C(=O)Nc2ccccc2)O3)cc1,0,nt,nt,nt,3
C[C@@H](O)C#Cc1ccc2c(c1)O[C@H](CN(C)C(=O)c1ccccc1)[C@@H](C)CN([C@@H](C)CO)S2(=O)=O,0,nt,nt,nt,1
O=C(Oc1ccccc1/C=C\C(=O)c1cc2ccccc2o1)c1cccc(F)c1,1,11,nt,2,nt
O=c1c2ccccc2oc2ccc(NCCCN3CCOCC3)cc12,0,137*,26,3,-6
COc1cccc(S(=O)(=O)N[C@H]2C=C[C@H](CC(=O)NCc3ccc(F)cc3)O[C@H]2CO)c1,0,nt,nt,nt,1

# Bioassay records: PubChem BioAssay, Broad Institute
